According to ChEMBL document CHEMBL3817796, “Discovery of Novel 15-Lipoxygenase Activators To Shift the Human Arachidonic Acid Metabolic Network toward Inflammation Resolution” (J Med Chem, 2016):

Columns and labels:
[1] = molecular target: T1, Polyunsaturated fatty acid 5-lipoxygenase (Homo sapiens) (UniProt P09917); assay: Activation of human 5-LOX assessed as H2DCFDA oxidation at 100 uM using arachidonic acid substrate incubated for 5 mins by fluorescence assay
T1 sequence (whole entry): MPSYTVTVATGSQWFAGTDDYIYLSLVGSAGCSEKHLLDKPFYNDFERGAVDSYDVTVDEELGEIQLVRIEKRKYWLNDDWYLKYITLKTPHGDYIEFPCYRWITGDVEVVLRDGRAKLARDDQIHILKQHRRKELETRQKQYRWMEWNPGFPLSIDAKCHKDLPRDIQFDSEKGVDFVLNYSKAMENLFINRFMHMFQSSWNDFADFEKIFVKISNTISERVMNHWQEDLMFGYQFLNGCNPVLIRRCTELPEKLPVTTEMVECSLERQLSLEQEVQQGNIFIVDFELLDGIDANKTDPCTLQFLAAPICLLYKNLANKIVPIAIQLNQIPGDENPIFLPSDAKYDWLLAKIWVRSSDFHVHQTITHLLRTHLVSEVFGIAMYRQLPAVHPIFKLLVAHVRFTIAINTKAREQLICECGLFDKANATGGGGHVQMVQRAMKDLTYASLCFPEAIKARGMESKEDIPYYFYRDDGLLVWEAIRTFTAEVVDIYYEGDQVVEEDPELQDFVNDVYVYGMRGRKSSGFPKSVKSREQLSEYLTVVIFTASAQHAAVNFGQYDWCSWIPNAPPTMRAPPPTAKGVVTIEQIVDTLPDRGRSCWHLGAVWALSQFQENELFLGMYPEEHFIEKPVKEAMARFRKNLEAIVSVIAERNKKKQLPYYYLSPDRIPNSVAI
Summary of the method: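 Human 5-LOX activity followed as AA-driven oxidation of H2DCFDA to fluorescent dichlorofluorescein (ex 500/em 520 nm), recorded for 5 min. Compound handled as in the 15-LOX assay.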

[2] = molecular target: T2, Polyunsaturated fatty acid lipoxygenase ALOX15 (Homo sapiens) (UniProt P16050); assay: Activation of 15-LOX in human whole blood assessed as LTB4 production at 100 uM pre-incubated for 20 mins before stimulation with LPS and A23187 for 120 mins in presence of 2 uM 5-LOX inhibitor Zileuton by LC-MS/MS method; type: tissue-based
T2 sequence (whole entry): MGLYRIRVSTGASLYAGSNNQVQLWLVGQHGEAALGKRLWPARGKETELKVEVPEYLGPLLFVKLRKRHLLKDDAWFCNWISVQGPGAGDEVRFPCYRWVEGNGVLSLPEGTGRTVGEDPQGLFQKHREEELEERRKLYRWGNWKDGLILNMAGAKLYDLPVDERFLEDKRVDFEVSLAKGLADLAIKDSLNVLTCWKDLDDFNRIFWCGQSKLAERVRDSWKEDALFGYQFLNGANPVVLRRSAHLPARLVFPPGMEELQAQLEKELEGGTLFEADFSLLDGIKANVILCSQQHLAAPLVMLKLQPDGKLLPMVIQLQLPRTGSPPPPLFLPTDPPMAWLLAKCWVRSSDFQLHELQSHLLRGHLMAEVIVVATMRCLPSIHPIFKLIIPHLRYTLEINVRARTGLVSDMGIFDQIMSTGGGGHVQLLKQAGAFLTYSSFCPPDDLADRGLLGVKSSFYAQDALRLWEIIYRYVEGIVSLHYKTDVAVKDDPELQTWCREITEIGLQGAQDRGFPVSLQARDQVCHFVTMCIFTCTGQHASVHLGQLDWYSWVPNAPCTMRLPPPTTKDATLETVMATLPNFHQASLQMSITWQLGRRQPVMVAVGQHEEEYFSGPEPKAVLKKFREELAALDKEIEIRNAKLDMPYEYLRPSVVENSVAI
Summary of the method: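 Human blood preincubated 20 min at 37 °C with DMSO vehicle or compound in DMSO. LPS added at 100 μg/mL for 24 h at 37 °C, then A23187 at 20 μg/mL final. Samples frozen in liquid nitrogen at time points, lysed by freeze–thaw, with PGB2 internal standard. Analysed by C18 LC-MRM MS, negative ion. Change = control-normalized concentration minus 1, ×100%; 120 min value from AUC.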

[3] = molecular target: T3, Prostaglandin G/H synthase 2 (Homo sapiens) (UniProt P35354); assay: Activation of COX2 (unknown origin) assessed as PGG2 to PGH2 conversion by measuring N,N,N',N'-tetramethyl-p-phenylenediamine oxidation at 100 uM by spectrophotometry
T3 sequence (whole entry): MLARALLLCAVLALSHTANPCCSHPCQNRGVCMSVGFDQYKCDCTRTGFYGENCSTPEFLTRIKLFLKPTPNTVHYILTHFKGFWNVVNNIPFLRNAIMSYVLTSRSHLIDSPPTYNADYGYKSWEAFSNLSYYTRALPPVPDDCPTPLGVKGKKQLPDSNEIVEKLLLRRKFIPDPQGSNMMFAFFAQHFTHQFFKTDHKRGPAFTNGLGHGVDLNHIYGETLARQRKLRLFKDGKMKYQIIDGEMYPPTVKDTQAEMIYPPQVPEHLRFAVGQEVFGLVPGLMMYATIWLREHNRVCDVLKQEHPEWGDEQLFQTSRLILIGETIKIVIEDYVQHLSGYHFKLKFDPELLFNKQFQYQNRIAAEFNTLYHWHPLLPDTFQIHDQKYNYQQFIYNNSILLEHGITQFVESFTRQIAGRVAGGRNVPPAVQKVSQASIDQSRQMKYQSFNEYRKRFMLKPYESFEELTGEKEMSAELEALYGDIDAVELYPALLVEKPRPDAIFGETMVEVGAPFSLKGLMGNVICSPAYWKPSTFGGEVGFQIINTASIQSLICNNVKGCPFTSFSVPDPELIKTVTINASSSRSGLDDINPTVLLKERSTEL

[4] = molecular target: T3, Prostaglandin G/H synthase 2 (Homo sapiens); assay: Inhibition of COX2 (unknown origin) assessed as reduction in PGG2 to PGH2 conversion by measuring N,N,N',N'-tetramethyl-p-phenylenediamine oxidation at 100 uM by spectrophotometry

Activity [1]: < 5%
Activity [2]: 54%
Activity [3]: < 5%
inhibition [4]: < 5%
Structure (SMILES): CN1CCN(CC(=O)N2N=C3/C(=C/c4ccccc4)CCCC3C2c2ccccc2)CC1 (centres undefined)
